We go through three compounds from ChEMBL document CHEMBL1121486, “Synthesis of nitrosourea derivatives of pyridine and piperidine as potential anticancer agents” (1980).

What all share (settings): route intraperitoneal
In assay [1] the test system is L1210. The experiment in a line: Compound tested for activity against mouse leukemia L1210 tumor (Intraperitoneally implanted) after single ip injection on day 1 at optimal dose of 100 mg/kg (Dose range 256-16). It is filed as functional. In short, it runs like this: (§1)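 L1210 leukaemia implanted intraperitoneally in mice. Compound given over a dose range (mg/kg); optimum dose selected. Survivors for toxicity recorded day 5 post-injection. Measures: T – C body weight difference (g), % T/C, and cures, defined as 30-day survivors.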

For assay [2], the system named is L1210. As to the kind of experiment: Compound tested for toxicity against mouse leukemia L1210 tumor (Intraperitoneally implanted) after single ip injection on day 1 at optimal dose (OD) of 100 mg/kg on the 5th day after the injection of the compound; (6/6). It is filed as functional.
The subject of assay [3] is L1210. The experiment in a line: The effect of compound on mouse leukemia L1210 tumor (Intraperitoneally implanted)after single dose injected intraperitoneally on day 1 […] at OD of 100 mg/kg. It is filed as functional.
For assay [4], the system named is L1210. The experiment in a line: Effect of compound on mouse leukemia L1210 tumor (Intraperitoneally implanted) after single dose injected intraperitoneally on day 1 recorded as animal weight difference of the treated and the control (T-C) at OD of 100 mg/kg. It is filed as functional. In short, it runs like this: as §1
Assay [5] deals with L1210. The experiment in a line: Compound tested for activity against mouse leukemia L1210 tumor (Intraperitoneally implanted) after single ip injection on day 1 at optimal dose of 100 mg/kg (Dose range 400-12.5). It is filed as functional. Put shortly: as §1
The test system of assay [6] is L1210. The experiment in a line: Compound tested for toxicity against mouse leukemia L1210 tumor (Intraperitoneally implanted) after single ip injection on day 1 at optimal dose (OD) of 12.5 mg/kg on the 5th day after the injection of the compound; (5/5).

In general, T/C refers to the result in the treated group divided by that in the control group, in per cent.

In the assay with L1210 [1], `CCN1CCCC(NC(=O)N(CCCl)N=O)C1.O=C(O)/C=C\C(=O)O` (configuration not stated) registered an Optimal dose of 128 mg/kg. This compound also showed a Survival with L1210 [2] of 6. The same compound displayed a T/C in the assay on L1210 [3] of 235%. In the assay on L1210 [4], the T-C is -5.9 g.

In the case of `O=C(O)/C=C\C(=O)O.O=NN(CCCl)C(=O)Nc1cccnc1`, the Optimal dose in the assay with L1210 [5] was 12.5 mg/kg. Moreover, in the assay with L1210 [6], the Survival amounted to 5. In addition, the T/C in the assay with L1210 [3] was found to be 126%. For the same compound, the T-C in the assay on L1210 [4] is reported as -7 g.

`CCCCN1CCC(NC(=O)N(CCCl)N=O)CC1.O=C(O)/C=C\C(=O)O`: the Optimal dose in the assay with L1210 [1] is 64 mg/kg. In the assay on L1210 [2], the Survival is recorded as 6. The T/C with L1210 [3] was found to be 197%. Also, the T-C with L1210 [4] is -3.9 g.
